Results filed as inconclusive are left out.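 How the source made its calls, unless noted: active means RAM network inhibition above 8.4% in each of two replicates, 3 SD over the compound average; inconclusive means above 8.4% inhibition in only one replicate; inactive means 8.4% inhibition or less in each replicate.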
Assays:
[1] = S. cerevisiae growth inhibition in permissive medium (OD615), pilot counter-assay for S. cerevisiae lifespan shortening project, permissive growth control (AID 705;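 active means growth inhibition above 25% in both replicates, a cutoff set 3 SD above the mean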); details: OD615, 24 h, at 10 µM, active compounds read high
In short: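 System: engineered DeaD yeast; Medium: permissive raffinose/galactose medium; Compound dosing: 10 µM single dose, 0.25% DMSO; Incubation: 4 h cell pre-growth, 24 h exposure at 30 °C; Technique: OD at 615 nm; Evaluation: growth inhibition from lowered OD615 after 24 h.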

[2] = S. cerevisiae growth inhibition in restrictive medium, OD615, pilot screen, restrictive growth control, yeast lifespan reduction project (AID 706;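 active means growth inhibition above a set limit, 3 SD over mean compound inhibition, in both replicates, cut at about 43% in these data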;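 further: modified DeaD lifespan yeast strain shifted to restrictive glucose medium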); details: OD615, 48 h, at 10 µM, active compounds read high
In short: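 Material: modified S. cerevisiae; buffer or medium: CSMM-D glucose medium; doses: one concentration, 10 µM final, 0.25% DMSO; incubation: 48 h compound exposure at 30 °C; detection: optical density at 615 nm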

[3] = doxorubicin toxicity protection in MRP-1 cells – H69AR cells, CellTiter-Glo, duplicate, MRP-1 activator project, pilot screen (AID 807;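 active means viability increase at or above a cutoff of the median across tested compounds plus 3 SD, cut at about 8.5% in these data, passing the limit was not always enough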;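 further: compound pretreatment 18-22 h then 72 h combined with doxorubicin; 0% = doxorubicin alone and 100% = vehicle without doxorubicin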); details: H69AR viability with doxorubicin, CellTiter-Glo luminescence; at 10 µM; active compounds read high
[4] = viability of HCT116 without oncogenic beta-catenin – human colon tumor cells, pilot screen (AID 823;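 active means cell viability at or below a set limit in both duplicate runs, the limit being the all-compound median minus 4 SD, cut at about 23% in these data, passing the limit was not always enough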;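 further: 0% = wells killed by 20 µM Hyamine and 100% = untreated DMSO cell wells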); details: HCT116 beta-catenin knockout viability, CellTiter-Glo, 60 h; at 10 µM; active compounds read low
[5] = viability of PTEN-null HCT116 cells – cell-based, HCT116 clonal line, CellTiter-Glo, pilot screen (AID 824;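 active means viability at or below 27.92% in each of two runs, the all-compound median minus 4 SD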;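 further: 0% = 20 µM Hyamine control and 100% = vehicle cell control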); details: HCT116 PTEN-deleted viability, 60 h, at 10 µM, active compounds read low
[6] = RAM pathway blockade in budding yeast – dse1pr::URA3 reporter, 5-FOA selection, pilot screen (AID 869;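 active means inhibition over a set limit, the all-compound mean plus 3 SD, in both replicate runs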;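 further: 0% = DMSO wells with no growth and 100% = 10 µM 1-NA-PP1 with full growth; RAM network block rescues cells from 5-FOA so hits raise OD615 growth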); details: S. cerevisiae dse1pr::URA3 5-FOA growth, OD615, 2 d; at 10 µM; active compounds read high; strain carries analog-sensitive mutant Cbk1 kinase
[7] = RAM signaling pathway blockade in yeast – S. cerevisiae, Pdr1DBD-CYC8 efflux-inhibited sensitized strain, primary screen (AID 1298);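 further: 0% = DMSO untreated cells without growth and 100% = 10 µM 1-NA-PP1 full growth; higher means more yeast growth rescued from 5-FOA killing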; details: S. cerevisiae cbk1-as DSE1-URA3 strain, 5-FOA growth OD615, 2 d; at 50 µM; active compounds read high

CC(=O)N1CCN(CCN=CC2=C(O)CC(c3ccc(Cl)cc3)CC2=O)CC1 (configuration not stated)
inactive: growth inhibition [1] -8.45% | growth inhibition [2] -3.19% | viability increase [3] 1.98% | viability [4] 99.2% | viability [5] 101% | inhibition [6] 1.2% | RAM network inhibition [7] -0.17%

COC(=O)c1ccc(Cl)c(NC(=O)NC2CCCCC2)c1
inactive: growth inhibition [1] -15.1% | growth inhibition [2] -5.54% | viability increase [3] -1.61% | viability [4] 96.3% | viability [5] 93% | inhibition [6] 2.23% | RAM network inhibition [7] 6.1%

COc1ccc(C(c2sc3ncnn3c2O)N2CC(C)OC(C)C2)cc1OC (configuration not stated)
inactive: growth inhibition [1] 0.335% | growth inhibition [2] -6.37% | viability increase [3] -1% | viability [4] 102% | viability [5] 87.3% | inhibition [6] 0.55% | RAM network inhibition [7] 0.12%

CCOC(=O)c1ccc(Nc2nnc(C(C)(C)C)c(=O)[nH]2)cc1
inactive: growth inhibition [1] -18.6% | growth inhibition [2] -21.9% | viability increase [3] -7.93% | viability [4] 49.6% | viability [5] 43.7% | inhibition [6] 0.35% | RAM network inhibition [7] 2.06%

COc1ccc(OCC(O)CN2CCCCC2)cc1 (configuration not stated)
inactive: growth inhibition [1] -7.21% | growth inhibition [2] -11.1% | viability increase [3] -1.52% | viability [4] 95% | viability [5] 101% | inhibition [6] 1.59% | RAM network inhibition [7] 0.52%

COc1ccc(N2C(=O)CC(NCc3cccc(F)c3)C2=O)cc1 (configuration not stated)
inactive: growth inhibition [1] -6.89% | growth inhibition [2] -3.85% | viability increase [3] -0.75% | viability [4] 99.3% | viability [5] 98% | inhibition [6] 0.82% | RAM network inhibition [7] 5.38%

O=C(Cc1cccs1)Nc1nnc(-c2ccncc2)s1
inactive: growth inhibition [1] -0.91% | growth inhibition [2] 3.21% | viability increase [3] 2.53% | viability [4] 108% | viability [5] 98.8% | inhibition [6] 0.38% | RAM network inhibition [7] 0.83%

O=C(NCc1ccc(F)cc1)c1cnc2n(c1=O)CCS2
inactive: growth inhibition [1] -2.45% | growth inhibition [2] -2.23% | viability increase [3] 2.85% | viability [4] 101% | viability [5] 102% | inhibition [6] 0.54% | RAM network inhibition [7] -0.84%

COc1ccc(OCC(=O)Nc2cc(-c3nn4c(C)nnc4s3)ccc2C)cc1
inactive: growth inhibition [1] 0.16% | growth inhibition [2] 0.525% | viability increase [3] -1.72% | viability [4] 106% | viability [5] 94% | inhibition [6] 0.755% | RAM network inhibition [7] 5.36%

Cc1coc2c(C)c3oc(=O)c4c(c3cc12)CCCC4
inactive: growth inhibition [1] -10.3% | growth inhibition [2] -13.6% | viability increase [3] -5.04% | viability [4] 81.3% | viability [5] 59% | inhibition [6] 2.46% | RAM network inhibition [7] 5.02%

Cc1ccc(N2CC(c3nc4ccccc4[nH]3)CC2=O)c(C)c1 (configuration not stated)
inactive: growth inhibition [1] -14.1% | growth inhibition [2] -17% | viability increase [3] 0.06% | viability [4] 107% | viability [5] 94.4% | inhibition [6] 1.45% | RAM network inhibition [7] 0.01%

Oc1c(C(c2cccc(F)c2)N2CCN(Cc3ccccc3)CC2)sc2ncnn12 (configuration not stated)
inactive: growth inhibition [1] -6.58% | growth inhibition [2] 3.16% | viability increase [3] -0.83% | viability [4] 87.7% | viability [5] 80.7% | inhibition [6] 0.05% | RAM network inhibition [7] -2.27%

COc1ccc(N2CC(C(=O)Nc3ccc(S(=O)(=O)Nc4nc(C)cc(C)n4)cc3)CC2=O)cc1 (configuration not stated)
inactive: growth inhibition [1] -8.26% | growth inhibition [2] -7.87% | viability increase [3] -1.39% | viability [4] 100% | viability [5] 91.4% | inhibition [6] 1% | RAM network inhibition [7] 2.5%

COc1ccc(-c2nn(-c3ccccc3)cc2C(=O)O)cc1
inactive: growth inhibition [1] -8.52% | growth inhibition [2] 1.15% | viability increase [3] -3.69% | viability [4] 105% | viability [5] 97% | inhibition [6] 3.71% | RAM network inhibition [7] 11.1%

COc1ccc(Cl)cc1C(=O)N(Cc1nc(-c2cccc(C)c2)no1)C(C)C
inactive: growth inhibition [1] -18.4% | growth inhibition [2] -10.7% | viability increase [3] 0.87% | viability [4] 58.8% | viability [5] 57.6% | inhibition [6] 2.31% | RAM network inhibition [7] 8.49%

CCOC(=O)C1=C(O)/C(=C/N(C)C)N=C1C
inactive: growth inhibition [1] 4.34% | growth inhibition [2] 5.5% | viability increase [3] -0.31% | viability [4] 103% | viability [5] 106% | inhibition [6] 3.19% | RAM network inhibition [7] 0.56%

O=C(CC1Oc2ccccc2NC1=O)NCc1ccccc1 (configuration not stated)
inactive: growth inhibition [1] 0.945% | growth inhibition [2] -4.32% | viability increase [3] -0.93% | viability [4] 105% | viability [5] 100% | inhibition [6] 3.42% | RAM network inhibition [7] 4.73%

O=C(C1COc2ccccc2O1)N1CCn2c(nc3ccccc32)C1 (configuration not stated)
inactive: growth inhibition [1] -13.1% | growth inhibition [2] -3.57% | viability increase [3] -2.64% | viability [4] 106% | viability [5] 92% | inhibition [6] 1.85% | RAM network inhibition [7] 4.61%

C=CCn1c(=N)n(CC(O)COc2ccc(OC)cc2)c2ccccc21 (configuration not stated)
inactive: growth inhibition [1] -10.9% | growth inhibition [2] 1.67% | viability increase [3] -4.96% | viability [4] 64.8% | viability [5] 69% | inhibition [6] -0.445% | RAM network inhibition [7] -0.51%

OCCN1CCN(c2ncnc3ccc(Br)cc23)CC1
inactive: growth inhibition [1] -15.5% | growth inhibition [2] 4.06% | viability increase [3] -4.77% | viability [4] 99.1% | viability [5] 96.7% | inhibition [6] -0.12% | RAM network inhibition [7] -1.2%

COc1cccc(NC(=O)c2nnn(CCc3ccccc3)c2N)c1
inactive: growth inhibition [1] -1.48% | growth inhibition [2] 0.3% | viability increase [3] -6.11% | viability [4] 65.9% | viability [5] 50.7% | inhibition [6] 2.52% | RAM network inhibition [7] 0.72%

COc1ccc(C2CC(C(F)(F)F)n3ncc(C(=O)O)c3N2)cc1OC (configuration not stated)
inactive: growth inhibition [1] -0.77% | growth inhibition [2] -3% | viability increase [3] 0.06% | viability [4] 97.2% | viability [5] 97.9% | inhibition [6] 0.23% | RAM network inhibition [7] -0.41%

C=CCSC1=N/C(=C\c2ccsc2)C(=O)S1
inactive: growth inhibition [1] 7.03% | growth inhibition [2] 27.8% | viability increase [3] -2.48% | viability [4] 98.1% | viability [5] 93% | inhibition [6] 0.475% | RAM network inhibition [7] 0.97%

O=C(Nc1ccccc1)C1CC(=O)N(C2CCCCC2)C1 (configuration not stated)
inactive: growth inhibition [1] -8.56% | growth inhibition [2] 7.07% | viability increase [3] 1.42% | viability [4] 105% | viability [5] 101% | inhibition [6] 1.58% | RAM network inhibition [7] 3.42%

Cc1oc(-c2cccs2)nc1CS(=O)CC(=O)NCCc1ccccc1 (configuration not stated)
inactive: growth inhibition [1] 0.14% | growth inhibition [2] 34.7% | viability increase [3] -0.31% | viability [4] 86.1% | viability [5] 97.5% | inhibition [6] 2.6% | RAM network inhibition [7] 7.8%

CC(=O)c1ccc(OCC(O)Cn2nnc3ccccc32)cc1 (configuration not stated)
inactive: growth inhibition [1] -15.7% | growth inhibition [2] -1.76% | viability increase [3] 0.2% | viability [4] 87.6% | viability [5] 97.9% | inhibition [6] 0.455% | RAM network inhibition [7] 7.79%

COc1ccc(N2C(=O)C(CC(=O)O)S/C2=C\C(C)=O)cc1 (configuration not stated)
inactive: growth inhibition [1] -7.45% | growth inhibition [2] -2.82% | viability increase [3] -0.23% | viability [4] 98% | viability [5] 99.4% | inhibition [6] 0.95% | RAM network inhibition [7] 3.43%

COc1ccc2ccccc2c1C1CC(=O)N2CN(Cc3ccco3)CSC2=C1C#N (configuration not stated)
inactive: growth inhibition [1] 1.42% | growth inhibition [2] 16.4% | viability increase [3] -5.39% | viability [4] 82.5% | viability [5] 80.9% | inhibition [6] 3.5% | RAM network inhibition [7] 3.82%

COc1cccc(C2(O)CCN(C(=O)c3cccs3)CC2)c1
inactive: growth inhibition [1] -9.43% | growth inhibition [2] 6.06% | viability increase [3] 0.71% | viability [4] 91.5% | viability [5] 97% | inhibition [6] 1.58% | RAM network inhibition [7] 5.17%

Cc1ccc(-c2nc(CS(=O)CC(=O)NCCN3CCCC3)c(C)o2)cc1 (configuration not stated)
inactive: growth inhibition [1] -8.03% | growth inhibition [2] -5.56% | viability increase [3] -2.7% | viability [4] 86.4% | viability [5] 99.3% | inhibition [6] 0.18% | RAM network inhibition [7] 0.43%

O=C(CCNS(=O)(=O)c1cccc2nonc12)NCc1cccs1
inactive: growth inhibition [1] -0.555% | growth inhibition [2] -14.2% | viability increase [3] -1.88% | viability [4] 96.3% | viability [5] 89.1% | inhibition [6] 2.46% | RAM network inhibition [7] 1.92%

O=C(CC1NCCNC1=O)OCCCc1ccccc1 (configuration not stated)
inactive: growth inhibition [1] -0.955% | growth inhibition [2] -2.82% | viability increase [3] 0.07% | viability [4] 99.1% | viability [5] 99.9% | inhibition [6] 1.09% | RAM network inhibition [7] 5.29%

CCOC(=O)NC(Nc1ncccn1)(C(F)(F)F)C(F)(F)F
inactive: growth inhibition [1] 0.98% | growth inhibition [2] -5.49% | viability increase [3] -3.34% | viability [4] 94.4% | viability [5] 97.5% | inhibition [6] 1.17% | RAM network inhibition [7] 0.47%

CC(=O)Nc1cccc(N(C)C)c1
inactive: growth inhibition [1] 3.45% | growth inhibition [2] 5.4% | viability increase [3] -0.76% | viability [4] 96.1% | viability [5] 105% | inhibition [6] 1.44% | RAM network inhibition [7] 1.55%

Cc1sc2ncnc(NCc3ccco3)c2c1C
inactive: growth inhibition [1] 4.72% | growth inhibition [2] 6.04% | viability increase [3] -6.03% | viability [4] 55.6% | viability [5] 62.3% | inhibition [6] 1.61% | RAM network inhibition [7] 6.13%

CCOC(=O)N1CCN(C(=O)CSc2nnc(-c3ccc(C(C)(C)C)cc3)o2)CC1
inactive: growth inhibition [1] -7.79% | growth inhibition [2] 8.32% | viability increase [3] -1.07% | viability [4] 85.2% | viability [5] 83.7% | inhibition [6] 0.505% | RAM network inhibition [7] 1.1%

Reference: PubChem BioAssay
